Experimental data taken from the RNAGym collection of RNA variant scans (doi:10.1126/science.aae0568).
Fewer inactive variants are shown than the library holds.

B1: tRNA (parent)
chain: GUUCCGUUGGCGUAAUGGUAACGCGUCUCCCUCCUAAGGAGAAGACUGCGGGUUCGAGUCCCGUACGGAACG

Variants of: B1
Assay: yeast fitness relative to wild type (ratio to wild type); higher = fitter; tRNA-Arg(CCU), competitive growth, 37 C, YPD
Outline: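 Amplicons of the tRNA-Arg(CCU) gene were sequenced, 100-nucleotide paired-end, from the start population and from each end population of a pooled yeast competition. The competition, in six parallel replicates, lasted 24 hours in YPD at 37°C. Fitness relative to wild type was calculated from changes in genotype frequencies. Genotypes had to have ≥ 100 starting reads, and estimates < 0.5 were set to 0.5.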

| Variant | yeast fitness |
| --- | --- |
| GUUCCGUUGGCGUAAUGGAAACGCGUCUGCCUCCUAAGGAGAAGACUGCGGGUUCGAGUCCCGUACGGCACG | 0.547 |
| GUUCCGUUGGCGUAAUGGAAACGCGUCUGCCUUCUAAGGAGAAGACAGCGAGUUCGAGUCUCGUACGGAACG | ≤ 0.5 |
| GUUCCGUUGGCGUAAUGGAAACGCGUCUUCCUCCUAAGGAGAAGACUGCGGGUUCGAGUCCCGUACGGAACG | 0.76 |
| GUUCCGUUGGCGUAAUGGAAACGCGUCUCACUCCUAAGGAGAGGACUGCGGGUUCGAGUCCCGUACGGAACG | ≤ 0.5 |
| GUUCCGUUGGCGUAAUGGAAACGCGUCUCACUCCUAAGGAGAGGACUGUGGGUUAGAGUCCCGUACGGAACG | 0.64 |
| GUUCCGUUGGCGUAAUGGAAACGCGUCUCACUCCUAAGGAGAAGACUGCGGGUUCGAGUCCCGUGCGGAACG | 0.673 |
| GUUCCGUUGGCGUAAUGGAAACGCGUCUCGCUCCUAAGGCGAAGACUGCGGGUUCGAGUCCCGUACCGAACG | ≤ 0.5 |
| GUUCCGUUGGCGUAAUGGAAACGCGUCUCCAUCCUAGGGAGAAGACUGUGGGUUCGAGUCCCGUACGGAACG | ≤ 0.5 |
| GUUCCGUUGGCGUAAUGGAAACGCGUCUCCGUCCUAAGGAGAAGACUGCGGGUUCGAGUCCCGUACGGAACG | 1.02 |
| GUUCCGUUGGCGUAAUGGAAACGCGUCUCCGUCCUUAGGAGAAGACUGCGGGUUCGAGUCCCGUUCGGAACG | ≤ 0.5 |
| GUUCCGUUGGCGUAAUGGAAACGCGUCUCCUUCCUAAGGAGCAGACUGCGGGUUCGAGUCCCGUACGGAGCG | 0.912 |
| GUUCCGUUGGCGUAAUGGAAACGCGUCUCCUUCCUAAGGAGAAGACUGCGGGAUCGAGUCCCGUACGGAACG | ≤ 0.5 |
| GUUCCGUUGGCGUAAUGGAAACGCGUCUCCCUAUUCAGGAGAAGACUGCGGGUUCGAGUCCCGUACGGAACG | ≤ 0.5 |
| GUUCCGUUGGCGUAAUGGAAACGCGUCUCCCUUCUAAGGAGAAGACUGCGGGUUCGAGUCCCGUACGGAACG | 0.777 |
| GUUCCGUUGGCGUAAUGGAAACGCGUCUCCCUUCUUAGGAGAAGACUGCGGGUUCGAGUUCCGUACGGAACG | ≤ 0.5 |
| GUUCCGUUGGCGUAAUGGAAACGCGUCUCCCUUCUUAGGAGAAGACUGCGGGUUCGAGUCCCGUAUGGAACG | ≤ 0.5 |
| GUUCCGUUGGCGUAAUGGAAACGCGUCUCCCUCGUAUGGAGAAGACUGGGGGUUCGAGUCCCGUACGGAACG | ≤ 0.5 |
| GUUCCGUUGGCGUAAUGGAAACGCGUCUCCCUCGUAAGGGGAAGACUGCGGGUUCGAGUCCCGUACGGAACG | ≤ 0.5 |
| GUUCCGUUGGCGUAAUGGAAACGCGUCUCCCUCGUAAGGAGACGACUGCGGGUUCGAGUCCCGUACGGAGCG | ≤ 0.5 |

| Variant | yeast fitness |
| --- | --- |
| GUUCCGUUGGCGUAAUGGAAACGCGUCUCCCUCGUAAGGAGAAGACUGCGGAUUCGAGUCCCGUACGGAACG | ≤ 0.5 |
| GUUCCGUUGGCGUAAUGGAAACGCGUCUCCCUCUUAAGGAGUAGACUGCGGGUUCGAGUCCCGUACGGAACG | 0.543 |
| GUUCCGUUGGCGUAAUGGAAACGCGUCUCCCUCCUAAGGAGAAGAAUGCGGGUUCGAGUCCCGUACGGAACG | 1.13 |
| GUUCCGUUGGCGUAAUGGAAACGCGUCUCCCUCCUAAGGAGAAGAAUGCGGGUUCGAGUCCCGUACGGUACG | 0.752 |
| GUUCCGUUGGCGUAAUGGAAACGCGUCUCCCUCCUAAGGAGAAGAUUGCGGGUUCGAGUCCCGUACGGAACG | 0.958 |
| GUUCCGUUGGCGUAAUGGAAACGCGUCUCCCUCCUAAGGAGAAGAUUGCGGGUUGGAGUCCCGUACGAAACG | ≤ 0.5 |
| GUUCCGUUGGCGUAAUGGAAACGCGUCUCCCUCCUAAGGAGAAGACUGUGGGUUCGAGUCCCGUACAGAACG | 0.666 |
| GUUCCGUUGGCGUAAUGGAAACGCGUCUCCCUCCUAAGGAGAAGACUGCGGGUUAGAGUCUCGUACGGAACG | ≤ 0.5 |
| GUUCCGUUGGCGUAAUGGAAACGCGUCUCCCUCCUAAGGAGAAGACUGCGGGUUGGAGUCCCGUACGGAACG | 0.559 |
| GUUCCGUUGGCGUAAUGGAAACGCGUCUCCCUCCUAAGGAGAAGACUGCGGGUUGGGGUCCCGUACGGAACG | 0.5 |
| GUUCCGUUGGCGUAAUGGAAACGCGUCUCCCUCCUAAGGAGAAGACUGCGGGUUCGAGUACCGUACGGAACG | 0.623 |
| GUUCCGUUGGCGUAAUGGAAACGCGUCUCCCUCCUAAGGAGAAGACUGCGGGUUCGAGUUCCGUACGGAACG | 0.819 |
| GUUCCGUUGGCGUAAUGGAAACGCGUCUCCCUCCUAAGGAGAAGACUGCGGGUUCGAGUCACGUACGCAACG | 0.648 |
| GUUCCGUUGGCGUAAUGGAAACGCGUCUCCCUCCUAAGGAGAAGACUGCGGGUUCGAGUCGCGUACAGAACG | ≤ 0.5 |
| GUUCCGUUGGCGUAAUGGAAACGCGUCUCCCUCCUAAGGAGAAGACUGCGGGUUCGAGUCCAGUACGGAACG | 0.774 |
| GUUCCGUUGGCGUAAUGGAAACCCGUCUCCCUCCUAAGGAGAAGACUGCGGGUUCGAGUCCCGUACGGAACG | 0.549 |
| GUUCCGUUGGCGUAAUGGAAACGCAUCUCCCUCCUAAGGCGAAGAUUGCGGGUUCGAGUCCCGUACGGAACG | 0.588 |
| GUUCCGUUGGCGUAAUGGAAACGCAUCUCCCUCCUAAGGAGACGACUGCGGGGUCGAGUCCCCUACGGAACG | ≤ 0.5 |
| GUUCCGUUGGCGUAAUGGAAACGCCUCUCCCUCCUAAGGAGAUGACUGCGGGUUCGAGUCCCGUACGGAACG | 0.657 |
